Experimental data taken from ChEMBL document CHEMBL4680177, “Novel distamycin analogues that block the cell cycle of African trypanosomes with high selectivity and potency” (Eur J Med Chem, 2020).
Calls of active or inactive are those of the source. The rule behind the calls is not given here.

What was measured:
[1] = test system: Trypanosoma brucei brucei; experiment: Antitrypanosomal activity against bloodstream form Trypanosoma brucei brucei 427 […] assessed as cell viability at 5 uM after 24 hrs by propidium iodide staining based flow cytometric analysis relative to control; assay type: functional
Method in brief: (§1)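 Bloodstream T. b. brucei 427 expressing hGrx1-roGFP2 (line 449_Grx-roGFP2), grown in HMI-9 with 10% FBS, 37 °C, 5% CO2. Biosensor induced with oxytetracycline (1 µg/mL final). Exponential-phase cells seeded at 5×10^5/mL and exposed 24 h to a single 5 µM screen, or to 0.0001–120 µM for EC50. DMSO ≤1% v/v. Viability read by PI exclusion on flow cytometry, expressed relative to DMSO control. EC50 from nonlinear fit; ≥3 replicates, S.D.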

[2] = test system: Trypanosoma brucei brucei; experiment: Antitrypanosomal activity against bloodstream form Trypanosoma brucei brucei 427 […] assessed as cell viability after 24 hrs by propidium iodide staining based flow cytometric analysis; assay type: functional, organism-based; details: Trypanosoma brucei, 427, 24 h; method in brief: as §1
[3] = Selectivity index, ratio of EC50 for cytotoxicity against mouse J774 cells to EC50 for antitrypanosomal activity against bloodstream form Trypanosoma brucei brucei 427; assay type: toxicity, cell-based; details: read-out: Ratio EC50
Method in brief: (§2)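 J774 murine macrophages in DMEM with 10% FBS, 37 °C, 5% CO2. Exposed 24 h to a 6-point compound series, in triplicate, up to 120 µM with DMSO 1% v/v. Viability read with WST-1 reagent relative to DMSO control and EC50 taken from nonlinear fit. The selectivity index is the macrophage EC50 divided by the trypanosome EC50.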

J774 [4] = experiment: Cytotoxicity against mouse J774 cells assessed as reduction in cell viability at 120 uM after 24 hrs by WST-1 assay; assay type: cell-based; details: j774, 24 h; method in brief: as §2
J774 [5] = experiment: Cytotoxicity against mouse J774 cells assessed as reduction in cell viability >120 uM after 24 hrs by WST-1 assay; assay type: cell-based; details: j774, 24 h; method in brief: as §2
J774 [6] = experiment: Cytotoxicity against mouse J774 cells assessed as reduction in cell viability after 24 hrs by WST-1 assay; assay type: cell-based; details: J774, 24 h; method in brief: as §2
[7] = test system: Trypanosoma brucei brucei; experiment: Induction of membrane permeability in bloodstream form Trypanosoma brucei brucei 427 assessed as change in integrity at EC50 concentration after 4 hrs by propidium iodide staining based flow cytometric analysis
[8] = test system: Trypanosoma brucei brucei; experiment: Induction of oxidative stress in bloodstream form Trypanosoma brucei brucei 427 up to 5 times EC50 concentration after 4 hrs by propidium iodide staining based flow cytometric analysis; assay type: functional
[9] = test system: Trypanosoma brucei brucei; experiment: Induction of cell cycle arrest in bloodstream form Trypanosoma brucei brucei 427 assessed as accumulation at 1K+1N cells at 12 nM after 24 hrs by DAPI. staining based epifluorescence microscopic analysis (reference value: 80%); assay type: functional
Method in brief: (§3)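 Parasites at 5×10^5/mL treated 24 h with DMSO 1%, DAC 41 nM, or compound at 12 or 7 nM. Cells fixed in 4% paraformaldehyde for 18 min at room temperature and smeared on slides. Mounted in DAPI medium and scored by epifluorescence microscopy (60X/100X) for kinetoplast/nucleus configuration. At least 50 cells per sample.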

[10] = test system: Trypanosoma brucei brucei; experiment: Induction of cell cycle arrest in bloodstream form Trypanosoma brucei brucei 427 assessed as accumulation at single kinetoplast and septum like or partitioned nucleus cells at 12 nM after 24 hrs by DAPI. staining based epifluorescence microscopic analysis relative to control; assay type: functional; method in brief: as §3
DNA [11] = experiment: Competitive binding affinity to Escherichia coli XL-1 pUC18 plasmid DNA at 20 uM after 30 mins by DAPI staining based spectrofluorimetric method relative to control; assay type: nucleic-acid assay
Method in brief: (§4)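 pUC18 or pUC18 carrying a T. brucei minicircle, 5 nM in PBS pH 7.4, incubated 30 or 120 min with 20 µM compound or DMSO 1% v/v. DAPI then added to 500 nM final and emission recorded by spectrofluorimetry (ex 358 nm, em 368–600 nm). Fluorescence normalized to the DNA+DMSO+DAPI control set at 100%. Mean ± S.D., n=3.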

DNA [12] = experiment: Competitive binding affinity to Escherichia coli XL-1 pUC18 K-DNA at 20 uM after 30 mins by DAPI staining based spectrofluorimetric method relative to control; assay type: nucleic-acid assay; method in brief: as §4
DNA [13] = experiment: Competitive binding affinity to Escherichia coli XL-1 pUC18 plasmid DNA at 20 uM after 120 mins by DAPI staining based spectrofluorimetric method relative to control; assay type: nucleic-acid assay; method in brief: as §4
DNA [14] = experiment: Competitive binding affinity to Escherichia coli XL-1 pUC18 K-DNA at 20 uM after 120 mins by DAPI staining based spectrofluorimetric method relative to control; assay type: nucleic-acid assay; method in brief: as §4

| SMILES | EC50 [2] | Activity [1] | selectivity ratio [3] | Activity (J774 [4]) | Activity (J774 [5]) | other results |
| --- | --- | --- | --- | --- | --- | --- |
| Cn1cc(NC(=O)c2csc(NC(=O)OC(C)(C)C)n2)cc1C(=O)Nc1nc(C(=O)O)cs1 | 3.33 µM | 23.6% | > 35 | Non-Toxic | Nd(Insoluble) |  |
| COC(=O)c1nc(NC(=O)c2cc([N+](=O)[O-])cn2C)sc1C(C)C |  | 105.6% |  |  |  |  |
| CCOC(=O)c1csc(NC(=O)c2cc([N+](=O)[O-])cn2C)n1 |  | 120.5% |  |  |  |  |
| CC(C)c1sc(NC(=O)c2cc(NC(=O)c3nc(NC(=O)OC(C)(C)C)sc3C(C)C)cn2C)nc1C(=O)O |  | 48.5% |  | Non-Toxic | Nd(Insoluble) |  |

Now from value to molecule, other results behind:

| EC50 [2] | SMILES | Activity [1] | selectivity ratio [3] | Activity (J774 [4]) | Activity (J774 [5]) | other results |
| --- | --- | --- | --- | --- | --- | --- |
| 0.0118 µM | COC(=O)c1nc(NC(=O)c2cc(NC(=O)c3nc(NC(=O)OC(C)(C)C)sc3C(C)C)cn2C)sc1C(C)C | 15.5% | > 10200 |  |  | EC50 (J774 [6]): 39.5 µM; Activity [7]: inactive; Activity [8]: inactive; Activity [9]: 48%; Activity [10]: 38%; Activity (DNA [11]): 15%; Activity (DNA [12]): 15%; Activity (DNA [13]): inactive; Activity (DNA [14]): 30% |
| 0.827 µM | COC(=O)c1nc(NC(=O)c2cc(NC(=O)c3nc(NC(C)=O)sc3C(C)C)cn2C)sc1C(C)C | 5.4% | > 145 | Non-Toxic | Nd(Insoluble) |  |
